Laboratory results reported in ChEMBL document CHEMBL4346701, “Synthesis and biological evaluation of tryptophan-derived rhodanine derivatives as PTP1B inhibitors and anti-bacterial agents” (Eur J Med Chem, 2019).
≈ marks a conversion by molar mass, not a printed value.

Tests used:
[1] = test system: Escherichia coli; assay: Antibacterial activity against Escherichia coli 1924 assessed as reduction in bacterial cell growth incubated for 24 hrs by ELISA; assay type: functional; settings: Escherichia coli, 1924, 24 h
In short: (§1)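 MIC determined by serial dilution in 96-well microtiter plates. Strains used were E. coli 1924 and P. aeruginosa 2742 (Gram-negative), S. mutans 3289 (Gram-positive) and the fungus C. albicans 7535. Gatifloxacin, moxifloxacin, norfloxacin and oxacillin served as antibacterial reference agents, and fluconazole as the antifungal reference.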

[2] = test system: Staphylococcus aureus; assay: Antibacterial activity against Staphylococcus aureus RN4220 assessed as reduction in bacterial cell growth incubated for 24 hrs by ELISA; assay type: functional; settings: RN4220, 24 h
In short: (§2)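 MICs determined by serial dilution in 96-well microtiter plates. The strain panel included Gram-positive S. aureus strains and multidrug-resistant clinical isolates. Gatifloxacin, moxifloxacin, norfloxacin and oxacillin served as antibacterial positive controls.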

[3] = test system: Staphylococcus aureus; assay: Antibacterial activity against Staphylococcus aureus KCTC209 assessed as reduction in bacterial cell growth incubated for 24 hrs by ELISA; assay type: functional; settings: KCTC209, 24 h; in short: as §2
[4] = target: T1, Tyrosine-protein phosphatase non-receptor type 2 (Homo sapiens, UniProt P17706); assay: Inhibition of human recombinant GST-tagged TCPTP (catalytic domain […] residues) expressed in Escherichia coli BL21 (DE3) using pNPP as substrate measured for 2 mins by colorimetric analysis
T1 sequence (P17706 whole entry): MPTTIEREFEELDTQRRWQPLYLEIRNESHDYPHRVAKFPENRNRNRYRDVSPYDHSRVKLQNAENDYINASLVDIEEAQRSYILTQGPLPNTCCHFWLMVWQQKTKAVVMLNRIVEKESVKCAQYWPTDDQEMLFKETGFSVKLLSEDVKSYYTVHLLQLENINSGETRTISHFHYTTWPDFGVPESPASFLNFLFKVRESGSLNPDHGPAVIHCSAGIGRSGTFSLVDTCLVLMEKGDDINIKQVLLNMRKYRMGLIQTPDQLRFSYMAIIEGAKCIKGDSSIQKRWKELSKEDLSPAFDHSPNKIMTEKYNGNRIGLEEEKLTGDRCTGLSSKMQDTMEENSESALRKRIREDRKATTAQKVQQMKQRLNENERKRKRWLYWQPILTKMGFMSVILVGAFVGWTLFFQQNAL

[5] = test system: Staphylococcus aureus; assay: Antibacterial activity against Methicillin-resistant Staphylococcus aureus CCARM 3506 assessed as reduction in bacterial cell growth incubated for 24 hrs by ELISA; assay type: functional; settings: CCARM 3506, 24 h; in short: as §2
[6] = test system: Pseudomonas aeruginosa; assay: Antibacterial activity against Pseudomonas aeruginosa 2742 assessed as reduction in bacterial cell growth incubated for 24 hrs by ELISA; assay type: functional; settings: Pseudomonas aeruginosa, 2742, 24 h; in short: as §1
[7] = test system: Staphylococcus aureus; assay: Antibacterial activity against Quinolone-resistant Staphylococcus aureus CCARM 3519 assessed as reduction in bacterial cell growth incubated for 24 hrs by ELISA; assay type: functional; settings: CCARM 3519, 24 h; in short: as §2
[8] = target: T2, Tyrosine-protein phosphatase non-receptor type 1 (Homo sapiens, UniProt P18031); assay: Inhibition of human recombinant GST-tagged PTP1B expressed in Escherichia coli BL21 (DE3) using pNPP as substrate measured for 2 mins by colorimetric analysis
T2 sequence (P18031 whole entry): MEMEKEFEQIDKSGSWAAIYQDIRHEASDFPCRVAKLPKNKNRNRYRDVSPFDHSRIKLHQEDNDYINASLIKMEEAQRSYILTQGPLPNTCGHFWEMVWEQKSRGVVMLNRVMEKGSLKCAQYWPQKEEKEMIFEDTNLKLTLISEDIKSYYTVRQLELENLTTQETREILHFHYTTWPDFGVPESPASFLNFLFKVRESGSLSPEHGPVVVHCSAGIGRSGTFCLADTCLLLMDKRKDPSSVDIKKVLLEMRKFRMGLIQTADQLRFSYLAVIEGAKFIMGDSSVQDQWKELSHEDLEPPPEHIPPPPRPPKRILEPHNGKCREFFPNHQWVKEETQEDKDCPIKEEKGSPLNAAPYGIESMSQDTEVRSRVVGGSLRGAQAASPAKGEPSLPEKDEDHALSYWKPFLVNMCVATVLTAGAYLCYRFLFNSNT

[9] = target: T3, M-phase inducer phosphatase 2 (Homo sapiens, UniProt P30305); assay: Inhibition of human recombinant GST-tagged CDC25B expressed in Escherichia coli BL21 (DE3) using pNPP as substrate measured for 2 mins by colorimetric analysis
T3 sequence (P30305 whole entry): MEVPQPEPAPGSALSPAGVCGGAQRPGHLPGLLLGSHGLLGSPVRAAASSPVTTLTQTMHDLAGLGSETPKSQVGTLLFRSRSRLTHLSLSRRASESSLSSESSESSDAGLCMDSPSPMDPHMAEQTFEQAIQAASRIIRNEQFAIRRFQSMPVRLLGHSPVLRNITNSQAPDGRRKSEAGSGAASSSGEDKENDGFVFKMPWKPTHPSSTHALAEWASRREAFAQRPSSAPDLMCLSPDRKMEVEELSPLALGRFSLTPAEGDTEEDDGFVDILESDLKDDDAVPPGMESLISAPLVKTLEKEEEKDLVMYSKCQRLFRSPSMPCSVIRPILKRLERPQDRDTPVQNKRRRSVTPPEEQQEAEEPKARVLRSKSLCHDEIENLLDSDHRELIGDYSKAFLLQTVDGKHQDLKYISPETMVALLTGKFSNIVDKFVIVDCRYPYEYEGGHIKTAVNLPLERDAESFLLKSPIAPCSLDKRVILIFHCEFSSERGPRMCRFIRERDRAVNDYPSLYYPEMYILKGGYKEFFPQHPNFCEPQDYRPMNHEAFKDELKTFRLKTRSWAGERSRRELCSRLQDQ
In short: (§3)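 pNPP hydrolysis assay. IC50 was derived by regression analysis and given as mean ± SD of three replications.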

[10] = test system: Staphylococcus aureus; assay: Antibacterial activity against Methicillin-resistant Staphylococcus aureus CCARM 3167 assessed as reduction in bacterial cell growth incubated for 24 hrs by ELISA; assay type: functional; settings: CCARM 3167, 24 h; in short: as §2
[11] = target: Tyrosine-protein phosphatase non-receptor type 6 (Homo sapiens, UniProt P29350); assay: Inhibition of human recombinant GST-tagged SHP1 (catalytic domain 244 to 570 residues) expressed in Escherichia coli BL21 (DE3) using pNPP as substrate measured for 2 mins by colorimetric analysis; in short: as §3
[12] = test system: Staphylococcus aureus; assay: Antibacterial activity against Staphylococcus aureus KCTC503 assessed as reduction in bacterial cell growth incubated for 24 hrs by ELISA; assay type: functional; settings: KCTC503, 24 h; in short: as §2
[13] = test system: Streptococcus mutans; assay: Antibacterial activity against Streptococcus mutans KCTC3289 assessed as reduction in bacterial cell growth incubated for 24 hrs by ELISA; assay type: functional; settings: KCTC3289, 24 h; in short: as §1
[14] = test system: Candida albicans; assay: Antifungal activity against Candida albicans 7535 assessed as reduction in bacterial cell growth incubated for 24 hrs by ELISA; assay type: functional; settings: Candida albicans, 7535, 24 h; in short: as §1
[15] = target: T4, Tyrosine-protein phosphatase non-receptor type 11 (Homo sapiens, UniProt Q06124); assay: Inhibition of human recombinant GST-tagged SHP2 (catalytic domain […] residues) expressed in Escherichia coli BL21 (DE3) using pNPP as substrate measured for 2 mins by colorimetric analysis; in short: as §3
T4 sequence (Q06124 whole entry): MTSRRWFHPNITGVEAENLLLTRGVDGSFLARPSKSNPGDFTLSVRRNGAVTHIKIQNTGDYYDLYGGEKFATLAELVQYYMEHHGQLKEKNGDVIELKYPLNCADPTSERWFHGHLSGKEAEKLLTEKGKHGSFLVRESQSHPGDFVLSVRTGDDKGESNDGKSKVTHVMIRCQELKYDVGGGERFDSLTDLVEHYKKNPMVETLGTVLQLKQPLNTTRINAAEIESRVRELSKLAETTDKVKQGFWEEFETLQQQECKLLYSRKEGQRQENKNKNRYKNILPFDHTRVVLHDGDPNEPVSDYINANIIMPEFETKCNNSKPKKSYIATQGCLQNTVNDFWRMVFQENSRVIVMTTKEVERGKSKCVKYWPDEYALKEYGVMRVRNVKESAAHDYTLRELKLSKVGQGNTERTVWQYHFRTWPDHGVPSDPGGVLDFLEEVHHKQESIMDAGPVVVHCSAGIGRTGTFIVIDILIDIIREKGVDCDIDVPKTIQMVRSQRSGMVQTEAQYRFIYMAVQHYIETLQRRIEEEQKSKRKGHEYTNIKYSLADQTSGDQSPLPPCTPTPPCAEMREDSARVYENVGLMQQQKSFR

[16] = test system: Staphylococcus aureus; assay: Antibacterial activity against Quinolone-resistant Staphylococcus aureus CCARM 3505 assessed as reduction in bacterial cell growth incubated for 24 hrs by ELISA; assay type: functional; settings: CCARM 3505, 24 h; in short: as §2
[17] = test system: Staphylococcus aureus; assay: Potency index, ratio of MIC of gatifloxacin to MIC of compound for antibacterial activity against Staphylococcus aureus KCTC503 assessed as reduction in bacterial cell growth incubated for 24 hrs by ELISA; assay type: functional
[18] = test system: Staphylococcus aureus; assay: Potency index, ratio of MIC of norfloxacin to MIC of compound for antibacterial activity against Methicillin-resistant Staphylococcus aureus CCARM 3167 assessed as reduction in bacterial cell growth incubated for 24 hrs by ELISA; assay type: functional
[19] = test system: Staphylococcus aureus; assay: Potency index, ratio of MIC of oxacillin to MIC of compound for antibacterial activity against Methicillin-resistant Staphylococcus aureus CCARM 3167 assessed as reduction in bacterial cell growth incubated for 24 hrs by ELISA; assay type: functional
[20] = test system: Staphylococcus aureus; assay: Potency index, ratio of MIC of norfloxacin to MIC of compound for antibacterial activity against Methicillin-resistant Staphylococcus aureus CCARM 3506 assessed as reduction in bacterial cell growth incubated for 24 hrs by ELISA; assay type: functional
[21] = test system: Staphylococcus aureus; assay: Potency index, ratio of MIC of oxacillin to MIC of compound for antibacterial activity against Methicillin-resistant Staphylococcus aureus CCARM 3506 assessed as reduction in bacterial cell growth incubated for 24 hrs by ELISA; assay type: functional
[22] = test system: Escherichia coli; assay: Potency index, ratio of MIC of gatifloxacin to MIC of compound for antibacterial activity against Escherichia coli 1924 assessed as reduction in bacterial cell growth incubated for 24 hrs by ELISA; assay type: functional
[23] = test system: Escherichia coli; assay: Potency index, ratio of MIC of moxifloxacin to MIC of compound for antibacterial activity against Escherichia coli 1924 assessed as reduction in bacterial cell growth incubated for 24 hrs by ELISA; assay type: functional

Chain of Tyrosine-protein phosphatase non-receptor type 6 (P29350 whole entry, the tested form may be a part): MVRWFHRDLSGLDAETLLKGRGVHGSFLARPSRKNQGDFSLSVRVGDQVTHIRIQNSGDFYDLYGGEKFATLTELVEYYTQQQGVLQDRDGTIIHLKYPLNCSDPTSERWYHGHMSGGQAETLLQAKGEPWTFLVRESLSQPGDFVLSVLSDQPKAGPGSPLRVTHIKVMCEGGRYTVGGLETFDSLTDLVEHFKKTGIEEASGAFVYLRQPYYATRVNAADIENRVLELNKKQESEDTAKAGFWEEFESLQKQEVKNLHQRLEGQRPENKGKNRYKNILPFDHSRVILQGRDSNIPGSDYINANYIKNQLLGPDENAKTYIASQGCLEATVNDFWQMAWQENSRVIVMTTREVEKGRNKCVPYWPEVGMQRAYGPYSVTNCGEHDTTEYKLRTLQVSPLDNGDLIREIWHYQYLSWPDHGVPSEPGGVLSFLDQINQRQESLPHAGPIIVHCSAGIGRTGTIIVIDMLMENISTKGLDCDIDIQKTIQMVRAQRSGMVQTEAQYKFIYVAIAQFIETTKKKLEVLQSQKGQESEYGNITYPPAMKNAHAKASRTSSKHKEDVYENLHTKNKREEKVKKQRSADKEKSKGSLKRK

Structure (SMILES)	MIC [1] [µg/mL]	MIC [2] [µg/mL]	MIC [3] [µg/mL]	MIC [5] [µg/mL]	MIC [6] [µg/mL]	MIC [7] [µg/mL]	IC50 [8] [nM]	MIC [10] [µg/mL]	MIC [12] [µg/mL]	MIC [13] [µg/mL]	MIC [14] [µg/mL]	MIC [16] [µg/mL]	Ratio [17]	Ratio [18]	Ratio [19]	Ratio [20]	Ratio [21]	other results
O=C(O)C(Cc1c[nH]c2ccccc12)N1C(=O)/C(=C/c2ccc3cc(OCc4ccc(F)cc4)ccc3c2)SC1=S (stereo not drawn)	2 (≈ 3.43 µM)	1 (≈ 1.72 µM)	4 (≈ 6.86 µM)	2 (≈ 3.43 µM)	> 64	2 (≈ 3.43 µM)	450	2 (≈ 3.43 µM)	2 (≈ 3.43 µM)	2 (≈ 3.43 µM)	> 64	2 (≈ 3.43 µM)	–	–	–	–	–	IC50 [4]: 1120 nM; IC50 [9]: 380 nM; IC50 [11]: 1520 nM; IC50 [15]: 4.26 µM
O=C(O)C(Cc1c[nH]c2ccccc12)N1C(=O)/C(=C/c2cccc(OCc3ccc(Cl)cc3)c2)SC1=S (stereo not drawn)	2 (≈ 3.64 µM)	2 (≈ 3.64 µM)	2 (≈ 3.64 µM)	4 (≈ 7.29 µM)	> 64	4 (≈ 7.29 µM)	5760	2 (≈ 3.64 µM)	2 (≈ 3.64 µM)	2 (≈ 3.64 µM)	> 64	2 (≈ 3.64 µM)	2	–	–	–	–	–
O=C(O)C(Cc1c[nH]c2ccccc12)N1C(=O)/C(=C/c2ccc3cc(OCc4ccc(Cl)cc4)ccc3c2)SC1=S (stereo not drawn)	2 (≈ 3.34 µM)	2 (≈ 3.34 µM)	–	2 (≈ 3.34 µM)	> 64	4 (≈ 6.68 µM)	720	2 (≈ 3.34 µM)	–	2 (≈ 3.34 µM)	> 64	2 (≈ 3.34 µM)	–	4	64	4	64	–
O=C(O)C(Cc1c[nH]c2ccccc12)N1C(=O)/C(=C/c2ccc(OCc3ccc(Br)cc3)cc2)SC1=S (stereo not drawn)	1 (≈ 1.68 µM)	1 (≈ 1.68 µM)	4 (≈ 6.74 µM)	2 (≈ 3.37 µM)	> 64	2 (≈ 3.37 µM)	2600	2 (≈ 3.37 µM)	2 (≈ 3.37 µM)	1 (≈ 1.68 µM)	> 64	2 (≈ 3.37 µM)	2	4	64	4	64	Ratio [22]: 2; Ratio [23]: 2
COc1cc(/C=C2\SC(=S)N(C(Cc3c[nH]c4ccccc34)C(=O)O)C2=O)ccc1OCc1ccc(Cl)cc1Cl (stereo not drawn)	2 (≈ 3.26 µM)	2 (≈ 3.26 µM)	2 (≈ 3.26 µM)	2 (≈ 3.26 µM)	> 64	2 (≈ 3.26 µM)	700	2 (≈ 3.26 µM)	2 (≈ 3.26 µM)	2 (≈ 3.26 µM)	> 64	2 (≈ 3.26 µM)	–	4	64	4	64	–
